Reference: ChEMBL document CHEMBL1140048, “NO-donors. Part 17: Synthesis and antimicrobial activity of novel ketoconazole-NO-donor hybrid compounds” (Bioorg Med Chem, 2008)
Values after ≈ are worked out from the molar mass of the structure shown.

Tests used:
Aspergillus fumigatus [1] = experiment: Antifungal activity against Aspergillus fumigatus after 24 hrs by broth microdilution method; type: functional
Outline: (§1)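 Broth microdilution per NCCLS in RPMI 1640 (L-glutamine, MOPS, no bicarbonate). An 8 mM stock in DMSO/methanol 1:10 is serially diluted twofold; NONOate salts go through 0.1 M NaOH, with only the last step in medium. Inoculum is 6×10^3 CFU/mL final. A. fumigatus and A. terreus are incubated 24 h at 37 °C; others at 30 °C. MIC is the lowest dilution without visible growth, read nephelometrically.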

Nakaseomyces glabratus [2] = experiment: Antifungal activity against Candida glabrata after 24 hrs by broth microdilution method; type: functional; outline: as §1
Aspergillus niger [3] = experiment: Antifungal activity against Aspergillus niger after 24 hrs by broth microdilution method; type: functional; outline: as §1
Aspergillus terreus [4] = experiment: Antifungal activity against Aspergillus terreus after 24 hrs by broth microdilution method; type: functional; outline: as §1
Candida albicans [5] = experiment: Antifungal activity against Candida albicans after 24 hrs by broth microdilution method; type: functional; outline: as §1
Penicillium chrysogenum [6] = experiment: Antifungal activity against Penicillium notatum after 24 hrs by broth microdilution method; type: functional; outline: as §1
[7] = test system: Sporobolomyces salmonicolor; experiment: Antifungal activity against Sporobolomyces salmonicolor after 24 hrs by broth microdilution method; type: functional; outline: as §1
Fusarium oxysporum [8] = experiment: Antifungal activity against Fusarium oxysporum after 24 hrs by agar diffusion method
Aspergillus fumigatus [9] = experiment: Ratio of MIC for drug to ketoconazole against Aspergillus fumigatus; type: functional
Outline: (§2)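 FIC is calculated as the MIC of the test compound divided by the MIC of ketoconazole. Both MICs come from 24 h NCCLS broth microdilution in RPMI 1640/MOPS, starting from an 8 mM stock in twofold dilutions, at 6×10^3 CFU/mL. Incubation is at 37 °C for A. fumigatus and A. terreus and at 30 °C for the other strains.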

Aspergillus terreus [10] = experiment: Ratio of MIC for drug to ketoconazole against Aspergillus terreus; type: functional; outline: as §2
Aspergillus niger [11] = experiment: Ratio of MIC for drug to ketoconazole against Aspergillus niger; type: functional; outline: as §2
Fusarium oxysporum [12] = experiment: Ratio of MIC for drug to ketoconazole against Fusarium oxysporum; type: functional
Candida albicans [13] = experiment: Ratio of MIC for drug to ketoconazole against Candida albicans; type: functional; outline: as §2
[14] = test system: Sporobolomyces salmonicolor; experiment: Ratio of MIC for drug to ketoconazole against Sporobolomyces salmonicolor; type: functional; outline: as §2
Nakaseomyces glabratus [15] = experiment: Ratio of MIC for drug to ketoconazole against Candida glabrata; type: functional; outline: as §2
Penicillium chrysogenum [16] = experiment: Ratio of MIC for drug to ketoconazole against Penicillium notatum; type: functional; outline: as §2
[17] = Chemical stability of compound assessed as half life of nitric oxide release at pH 7.4; type: physicochemical; conditions: buffer

Row | Compound | MIC (Aspergillus fumigatus [1]) [µM] | MIC (Nakaseomyces glabratus [2]) [µM] | MIC (Aspergillus niger [3]) [µM] | MIC (Aspergillus terreus [4]) [µM] | MIC (Candida albicans [5]) [µM] | MIC (Penicillium chrysogenum [6]) [µM] | MIC [7] [µM] | MIC (Fusarium oxysporum [8]) [µM] | Ratio (Aspergillus fumigatus [9]) | Ratio (Aspergillus terreus [10]) | Ratio (Aspergillus niger [11]) | Ratio (Fusarium oxysporum [12]) | Ratio (Candida albicans [13]) | Ratio [14] | Ratio (Nakaseomyces glabratus [15]) | Ratio (Penicillium chrysogenum [16]) | t1/2 [17] [min]
1 | COCO/N=[N+](\[O-])N1CCN(c2ccccc2)CC1 | > 2000 | > 2000 | > 2000 | > 2000 | > 2000 | > 2000 | > 2000 | > 2000 | – | – | – | – | – | – | – | – | –
2 | O=C(CO[N+](=O)[O-])N1CCN(c2ccc(OC[C@H]3CO[C@](Cn4ccnc4)(c4ccc(Cl)cc4Cl)O3)cc2)CC1 | 25 (≈ 14.8 µg/mL) | 1.56 (≈ 0.924 µg/mL) | 12.5 (≈ 7.41 µg/mL) | 12.5 (≈ 7.41 µg/mL) | 25 (≈ 14.8 µg/mL) | 2.5 (≈ 1.48 µg/mL) | 0.16 (≈ 0.0948 µg/mL) | 100 (≈ 59.2 µg/mL) | 0.4 | 0.4 | 0.2 | 0.2 | 1 | 0.1 | 0.12 | 0.31 | –
3 | O=[N+]([O-])OCCN1CCN(c2ccc(OC[C@H]3CO[C@](Cn4ccnc4)(c4ccc(Cl)cc4Cl)O3)cc2)CC1 | 1000 (≈ 578 µg/mL) | 6.25 (≈ 3.62 µg/mL) | 250 (≈ 145 µg/mL) | 1000 (≈ 578 µg/mL) | 12.5 (≈ 7.23 µg/mL) | 62.5 (≈ 36.2 µg/mL) | 15.6 (≈ 9.02 µg/mL) | 1000 (≈ 578 µg/mL) | 16 | 32 | 4 | 2 | 0.5 | 10 | 0.5 | 7.81 | –
4 | [Na+].[O-]/N=[N+](\[O-])N1CCN(c2ccc(OC[C@H]3CO[C@](Cn4ccnc4)(c4ccc(Cl)cc4Cl)O3)cc2)CC1 | 200 | 12.5 | 100 | 100 | 100 | 20 | 1.25 | 200 | 3.2 | 3.2 | 1.6 | 0.4 | 4 | 0.8 | 1 | 2.5 | 4.5
5 | CCO/N=[N+](\[O-])N1CCN(c2ccc(OC[C@H]3CO[C@](Cn4ccnc4)(c4ccc(Cl)cc4Cl)O3)cc2)CC1 | 12.5 (≈ 7.22 µg/mL) | 3.13 (≈ 1.81 µg/mL) | 1.56 (≈ 0.901 µg/mL) | 3.13 (≈ 1.81 µg/mL) | 50 (≈ 28.9 µg/mL) | 1.25 (≈ 0.722 µg/mL) | 0.16 (≈ 0.0924 µg/mL) | 50 (≈ 28.9 µg/mL) | 0.2 | 0.1 | 0.025 | 0.1 | 2 | 0.1 | 0.25 | 0.16 | –
6 | COCO/N=[N+](\[O-])N1CCN(c2ccc(OC[C@H]3CO[C@](Cn4ccnc4)(c4ccc(Cl)cc4Cl)O3)cc2)CC1 | 8 (≈ 4.75 µg/mL) | 3.13 (≈ 1.86 µg/mL) | 4 (≈ 2.37 µg/mL) | 8 (≈ 4.75 µg/mL) | 25 (≈ 14.8 µg/mL) | 1.56 (≈ 0.926 µg/mL) | 2 (≈ 1.19 µg/mL) | 250 (≈ 148 µg/mL) | 0.13 | 0.26 | 0.06 | 0.5 | 1 | 1.3 | 0.25 | 0.2 | –
7 | O=C(CO/N=[N+](\[O-])N1CCCC1)N1CCN(c2ccc(OC[C@H]3CO[C@](Cn4ccnc4)(c4ccc(Cl)cc4Cl)O3)cc2)CC1 | 125 (≈ 82.6 µg/mL) | 12.5 (≈ 8.26 µg/mL) | 62.5 (≈ 41.3 µg/mL) | 62.5 (≈ 41.3 µg/mL) | 25 (≈ 16.5 µg/mL) | 8 (≈ 5.28 µg/mL) | 2 (≈ 1.32 µg/mL) | 1000 (≈ 661 µg/mL) | 2 | 2 | 1 | 2 | 1 | 1.3 | 1 | 1 | –
8 | CC(C)(CO[N+](=O)[O-])C(=O)N1CCN(c2ccc(OC[C@H]3CO[C@](Cn4ccnc4)(c4ccc(Cl)cc4Cl)O3)cc2)CC1 | 3.13 (≈ 1.99 µg/mL) | 3.13 (≈ 1.99 µg/mL) | 1.56 (≈ 0.99 µg/mL) | 1.56 (≈ 0.99 µg/mL) | 6.25 (≈ 3.97 µg/mL) | 8 (≈ 5.08 µg/mL) | 0.6 (≈ 0.381 µg/mL) | 25 (≈ 15.9 µg/mL) | 0.05 | 0.05 | 0.025 | 0.05 | 0.25 | 0.38 | 0.25 | 1 | –
9 | CC(=O)N1CCN(c2ccc(OCC3COC(Cn4ccnc4)(c4ccc(Cl)cc4Cl)O3)cc2)CC1 (configuration not stated) [KETOCONAZOLE] | 62.5 (≈ 33.2 µg/mL) | 12.5 (≈ 6.64 µg/mL) | 62.5 (≈ 33.2 µg/mL) | 31.2 (≈ 16.6 µg/mL) | 25 (≈ 13.3 µg/mL) | 8 (≈ 4.25 µg/mL) | 1.56 (≈ 0.829 µg/mL) | 500 (≈ 266 µg/mL) | – | – | – | – | – | – | – | – | –
10 | c1ccc(N2CCNCC2)cc1 [PHENYLPIPERAZINE] | > 2000 | > 2000 | > 2000 | > 2000 | > 2000 | > 2000 | > 2000 | > 2000 | – | – | – | – | – | – | – | – | –
